{"data": "Experimental data collected from several papers", "EGFR G719S": "Epidermal growth factor receptor (EGFR, Homo sapiens, UniProt P00533, G719S)", "EGFR del746-750": "Epidermal growth factor receptor (EGFR, Homo sapiens, UniProt P00533, del746-750)", "EGFR L858R": "Epidermal growth factor receptor (EGFR, Homo sapiens, UniProt P00533, L858R)", "EGFR G719C": "Epidermal growth factor receptor (EGFR, Homo sapiens, UniProt P00533, G719C)", "EGFR L858R/T790M": "Epidermal growth factor receptor (EGFR, Homo sapiens, UniProt P00533, L858R/T790M)", "EGFR": "Epidermal growth factor receptor (EGFR, Homo sapiens, UniProt P00533)", "EGFR L861Q": "Epidermal growth factor receptor (EGFR, Homo sapiens, UniProt P00533, L861Q)", "EGFR T790M": "Epidermal growth factor receptor (EGFR, Homo sapiens, UniProt P00533, T790M)", "note": "Protocols differ between the studies behind these lines."}
{"SMILES": "Nc1cnc(N2CCc3cc(S(=O)(=O)Nc4c(F)cc(Cl)cc4F)cc(N4CCCC4=O)c32)nc1", "target": "EGFR G719S", "test": "cell-free assay, competition with immobilised ligand", "conditions": "1 µM", "quantity": "remaining binding", "result": "75%"}
{"SMILES": "COc1cc2ncnc3c2cc1OCCOCCOc1c(Cl)cccc1N3", "target": "EGFR del746-750", "test": "enzyme activity, inhibitor, radiometric", "conditions": "1 µM", "quantity": "remaining activity", "result": "15%"}
{"SMILES": "COc1cc2ncnc(Nc3ccc(Oc4ccccc4)c(C)c3C)c2cc1OC", "target": "EGFR L858R", "test": "enzyme activity, inhibitor", "conditions": "1 µM", "quantity": "inhibition", "result": "65%"}
{"SMILES": "Nc1ncnc2occ(-c3ccc(NC(=O)Nc4cc(C(F)(F)F)ccc4F)cc3)c12", "target": "EGFR G719C", "test": "cell-free assay", "conditions": "20 µM", "quantity": "remaining signal", "result": "4.2%"}
{"SMILES": "CCC(=O)N[C@@H]1CC[C@H](C(=O)N(C)c2ccc(-c3nc4ccccc4o3)cc2)C1", "target": "EGFR G719S", "test": "cell-free assay, competition with immobilised ligand", "conditions": "1 µM", "quantity": "remaining binding", "result": "96%"}
{"SMILES": "CN(c1nccc(-c2cnn3ncccc23)n1)C1CC1", "target": "EGFR del746-750", "test": "binding", "conditions": "1 µM", "quantity": "remaining binding", "result": "100%"}
{"SMILES": "COc1cc(N(C)CCN(C)C)c(NC(=O)/C=C/C(C)C)cc1Nc1nc(Nc2cnn(C)c2)c2sccc2n1", "target": "EGFR L858R/T790M", "test": "enzyme activity, inhibitor, ELISA", "conditions": "0.1 µM", "quantity": "inhibition", "result": "34.6%"}
{"SMILES": "Oc1cccc(-c2nc(N3CCOCC3)c3oc4ncccc4c3n2)c1", "target": "EGFR", "test": "cell-free assay", "conditions": "0.5 µM", "quantity": "remaining signal", "result": "83.8%"}
{"SMILES": "CC/C(=N\\NC(=O)NCc1cccc(O)c1)c1ccc(O)c(C)c1O", "target": "Epidermal growth factor receptor (EGFR, Homo sapiens, UniProt P00533, del746-750/T790M)", "test": "enzyme activity, inhibitor", "conditions": "0.1 µM", "quantity": "inhibition", "result": "-0.8%"}
{"SMILES": "Cc1cnn2ncc(-c3ccnc(N(C)C)n3)c2c1", "target": "EGFR G719S", "test": "binding", "conditions": "1 µM", "quantity": "remaining binding", "result": "100%"}
{"SMILES": "Cc1c(NC(=O)c2cc(C(N)=O)nc3cc(F)ccc23)c(C(F)(F)F)nn1Cc1ccc(C#N)cc1", "target": "Epidermal growth factor receptor (EGFR, Homo sapiens, UniProt P00533, del752-759)", "test": "cell-free assay, competition with immobilised ligand", "conditions": "1 µM", "quantity": "remaining binding", "result": "79%"}
{"SMILES": "C=CC(=O)Nc1cc(Nc2nc(N3CCc4sccc4C3)c3cccnc3n2)c(OC)cc1N1CCN(CCO)CC1", "target": "EGFR L858R/T790M", "test": "enzyme activity, inhibitor, ELISA", "conditions": "0.1 µM", "quantity": "inhibition", "result": "2%"}
{"SMILES": "CN(C)C1CCN(CC#Cc2nn(C3CCCC3)c3nc(NCc4ccccc4)ncc23)C1 (stereo not shown)", "target": "EGFR", "test": "enzyme activity, inhibitor, FRET", "conditions": "0.1 µM", "quantity": "inhibition", "result": "14%"}
{"SMILES": "Cc1cc(C)c(-n2ccn3nc(-c4cccnc4)cc23)cc1NC(=O)c1cc(C#N)cc(S(F)(F)(F)(F)F)c1", "target": "EGFR L861Q", "test": "cell-free assay, competition with immobilised ligand", "conditions": "0.1 µM", "quantity": "remaining binding", "result": "91.1%"}
{"SMILES": "CN(C)c1nccc(-c2cnc3ncccn23)n1", "target": "EGFR del746-750", "test": "binding", "conditions": "1 µM", "quantity": "remaining binding", "result": "60%"}
{"SMILES": "Cc1cc(NC(=O)c2cccc3cc(-c4cccc5[nH]nc(N)c45)ccc23)ccc1F", "target": "EGFR L858R", "test": "enzyme activity, inhibitor", "conditions": "0.1 µM", "quantity": "activity vs control", "result": "112%"}
{"SMILES": "Cc1ccc(NC(=O)c2ccc(C)c(C(F)(F)F)c2)cc1C#Cc1nn(C2CCC(O)CC2)c2ncnc(N)c12 (stereo not shown)", "target": "EGFR", "test": "cell-free assay", "conditions": "10 µM", "quantity": "remaining signal", "result": "11%"}
{"SMILES": "C=CC(=O)Nc1cc(Nc2nc(N3CCc4sccc4C3)c3cccnc3n2)c(OC)cc1N(C)CCN(C)C", "target": "EGFR L858R/T790M", "test": "enzyme activity, inhibitor, ELISA", "conditions": "0.1 µM", "quantity": "inhibition", "result": "19.2%"}
{"SMILES": "CC(C)[C@@H]1NC(=O)[C@H](CCCNC(=N)N)NC(=O)[C@H](Cc2ccc(O)cc2)NC(=O)[C@H](C(C)C)NC(=O)[C@H](C(C)C)NC(=O)[C@H](CCCNC(=N)N)NC(=O)[C@H](CC(=O)O)NC(=O)[C@H](CC(=O)O)NC(=O)CCNC(=O)[C@H](Cc2ccc(O)cc2)NC(=O)[C@H](Cc2ccc(O)cc2)NC(=O)[C@H](Cc2ccccc2)NC(=O)[C@@H](Cc2ccc(O)cc2)NC(=O)CSC[C@@H](C(=O)NCC(N)=O)NC(=O)[C@H](C)NC1=O", "target": "EGFR", "test": "binding, SPR", "quantity": "kon", "result": "192000 M⁻¹ s⁻¹"}
{"SMILES": "O=C(Nc1cccnn1)N1CC(C/C=C/c2cncc(Oc3ccc(C(F)(F)F)cn3)n2)C1", "target": "EGFR G719C", "test": "cell-free assay, competition with immobilised ligand", "conditions": "1 µM", "quantity": "remaining binding", "result": "100%"}
{"SMILES": "COc1cc(-c2cc(-c3ccc(N4CCNCC4)cc3)cnc2N)cc(OC)c1OC", "target": "EGFR L858R", "test": "enzyme activity, inhibitor", "conditions": "1 µM", "quantity": "inhibition", "result": "76%"}
{"SMILES": "CNCc1ccccc1-c1csc([C@H](C)Nc2nc(C)nc3cc(OC)c(OC)cc23)c1", "target": "EGFR L858R/T790M", "test": "cell-free assay, competition with immobilised ligand", "conditions": "1 µM", "quantity": "remaining binding", "result": "87%"}
{"SMILES": "COc1cc2ncnc(Nc3cccc(Cl)c3)c2cc1OC", "target": "EGFR", "test": "cell-free assay", "conditions": "0.5 µM", "quantity": "remaining signal", "result": "0.718%"}
{"SMILES": "CC(C)[C@@H]1NC(=O)[C@H](CCCNC(=N)N)NC(=O)[C@H](Cc2ccc(O)cc2)NC(=O)[C@H](C(C)C)NC(=O)[C@H](C(C)C)NC(=O)[C@H](CCCNC(=N)N)NC(=O)[C@H](CC(=O)O)NC(=O)[C@H](CC(=O)O)NC(=O)[C@H](C)NC(=O)[C@H](Cc2ccc(O)cc2)NC(=O)[C@H](Cc2ccc(O)cc2)NC(=O)[C@H](Cc2ccccc2)NC(=O)[C@@H](Cc2ccc(O)cc2)NC(=O)CSC[C@@H](C(=O)NCC(N)=O)NC(=O)[C@H](C)NC1=O", "target": "EGFR", "test": "binding, SPR", "quantity": "kon", "result": "166000 M⁻¹ s⁻¹"}
{"SMILES": "COc1ccc(COc2ccc(Cc3cnc(N)nc3N)cc2OC)cc1", "target": "EGFR", "test": "cell-free assay", "conditions": "0.5 µM", "quantity": "remaining signal", "result": "96.9%"}
{"SMILES": "CC1CCCN1c1nccc(-c2cnn3ncccc23)n1 (stereo not shown)", "target": "EGFR G719C", "test": "binding", "conditions": "1 µM", "quantity": "remaining binding", "result": "100%"}
{"SMILES": "O=C(NCCCN1CCOCC1)c1ccc(Nc2nccc(-c3cc4ccccc4s3)n2)cc1", "target": "EGFR T790M", "test": "binding, competition with immobilised ligand", "conditions": "1 µM", "quantity": "remaining binding", "result": "90%"}
{"SMILES": "Cc1ccc(C(=O)Nc2ccc(CN3CCN(C)CC3)c(C(F)(F)F)c2)cc1C#Cc1cnc2cccnn12", "target": "EGFR", "test": "cell-free assay", "conditions": "23.5 nM", "quantity": "remaining signal", "result": "55%"}
{"SMILES": "CN(C)c1ncnc(-c2ccc3nc(Nc4cc(CN5CCN(C(=O)CC(F)(F)F)CC5)ccn4)[nH]c3c2)c1Cl", "target": "EGFR L858R", "test": "cell-free assay, competition with immobilised ligand", "conditions": "1 µM", "quantity": "remaining binding", "result": "100%"}
{"SMILES": "Cc1ccc(Nc2nccc(N(C)c3ccc4c(C)n(C)nc4c3)n2)cc1S(N)(=O)=O", "target": "EGFR", "test": "cell-free assay", "conditions": "0.5 µM", "quantity": "remaining signal", "result": "91%"}
{"SMILES": "COc1cc2ncnc(Nc3ccc(Oc4ccccc4)cc3C)c2cc1OC", "target": "EGFR", "test": "enzyme activity, inhibitor", "conditions": "1 µM", "quantity": "inhibition", "result": "89%"}
{"SMILES": "COc1ccnn2ncc(-c3ccnc(N(C)C)n3)c12", "target": "EGFR L858R/T790M", "test": "binding", "conditions": "1 µM", "quantity": "remaining binding", "result": "93%"}
{"SMILES": "Cc1sc(C(=O)NC2COC2)cc1-n1cc(NC(=O)Nc2c(F)cccc2Cl)cn1", "target": "EGFR", "test": "enzyme activity, inhibitor", "conditions": "10 µM", "quantity": "remaining activity", "result": "98.5%"}
{"SMILES": "C=C(Cl)C(=O)Nc1cc(Nc2nc(N3CCSCC3)c3sccc3n2)c(OC)cc1N(C)CCN(C)C", "target": "EGFR L858R/T790M", "test": "enzyme activity, inhibitor, ELISA", "conditions": "0.1 µM", "quantity": "inhibition", "result": "50.2%"}
{"SMILES": "CC(C)(C)c1nc2c(s1)c1nc(N)ncc1c1ccc(NS(=O)(=O)c3c(F)cccc3F)c(F)c12", "target": "EGFR", "test": "enzyme activity, inhibitor, radiometric", "conditions": "1 µM", "quantity": "remaining activity", "result": "104%"}
{"SMILES": "N[C@@H]1CCN(c2nccc(-c3cnn4ncccc34)n2)C1", "target": "EGFR L861Q", "test": "binding", "conditions": "1 µM", "quantity": "remaining binding", "result": "92%"}
{"SMILES": "O=C(Nc1cccnn1)N1CCC(=Cc2cccc(Oc3ccc(C(F)(F)F)cn3)c2)CC1", "target": "EGFR L858R/T790M", "test": "cell-free assay, competition with immobilised ligand", "conditions": "1 µM", "quantity": "remaining binding", "result": "99%"}
{"SMILES": "Cc1cnc(NC2CCOCC2)nc1-n1cnc(C(=O)NC(CN)c2cc(F)cc(Cl)c2)c1 (stereo not shown)", "target": "EGFR T790M", "test": "enzyme activity, inhibitor, radiometric", "conditions": "1 µM", "quantity": "remaining activity", "result": "98%"}
{"SMILES": "C[C@H]1CCN(c2nccc(-c3cnn4ncccc34)n2)C1", "target": "EGFR L858R/T790M", "test": "binding", "conditions": "1 µM", "quantity": "remaining binding", "result": "80%"}
{"SMILES": "O=C(c1ccc(Nc2nccc(-c3cc4ccccc4s3)n2)cc1)N1CCC(N2CCCC2)CC1", "target": "EGFR G719S", "test": "binding, competition with immobilised ligand", "conditions": "1 µM", "quantity": "remaining binding", "result": "94%"}
